For the data set, the system named is MS2 coat protein. Put plainly: apparent Kd, MS2 coat protein; higher = weaker binding; RNA-MaP array; FMN 200 µM where present. An outline of the steps: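 The apparent Kd is reported as the median of filtered per-cluster binding-curve fits. To get these curves, designs transcribed by stalled E. coli RNA polymerase on Illumina sequencing-chip clusters were titrated with SNAP-549-labelled MS2 coat protein from 0.7 or 1.5 nM, doubling to 3 µM. Titrations were run without and then with constant ligand in 100 mM Tris-HCl pH 7.5, 80 mM KCl, 4 mM MgCl2, BSA, DTT, yeast tRNA and Tween-20, and green signal was normalised to red-channel RNA signal and control-cluster median Fmax.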

Where [1] appears, read: designed as: OFF switch for flavin mononucleotide, no ligand.
Where [2] appears, read: ligand present: flavin mononucleotide, designed as: OFF switch for flavin mononucleotide.
Setting [3] is: designed as: ON switch for flavin mononucleotide, no ligand.
Setting [4] is: ligand present: flavin mononucleotide, designed as: ON switch for flavin mononucleotide.

As to “GAAGCACAUGAGGAUCACCCAUGUGAGGAUAUCCGUCUGGUCCGGCCGGGCCAGUACCGGAGAAGGCGCGUCGA”, the “apparent Kd” value is 34.7 nM under setting [1] and 29.7 nM under setting [2].
The like results for “AAAUCAGUAGGAUAUACGAUUUUAUGCUAGAUAGAGGGACCACAUGAGGAUCACCCAUGUAGAAGGACUAGAUA” were, in that order, 20.2 nM and 21.4 nM.
Consider “GCGUAAGUCACAGGAUAUCCAACAUGAGGAUCACCCAUGUAAAAGUGCCGCAUUAGAAUGCGACUGGAGAAGGGUGAUUCGUCG”, for which the “apparent Kd” value reads like this: under setting [3], 51.3 nM; under setting [4], 23.4 nM.
In the case of “GUUAGGAAUCUAGCGAACAUGAGGAUCACCCAUGUUAGUGGGAAGGAUAUGGUACAGAAACUGUACCAGAAGGUCUUAUUGUUU”, the “apparent Kd” value under setting [3] was 398 nM and the “apparent Kd” value under setting [4] turned out to be 305 nM.
Turning to “UAGACAUGAGGAUCACCCAUGUACUGGAUUUCAACGCGAUCACAGGAUAUACGGGAUUCGUCCACGUAGAAGGGUGACAACGUC”, the “apparent Kd” value by setting is: under setting [3], 143 nM; under setting [4], 35.1 nM.
With “UAAACGUUCUAGAAGGUGCUUUUGUUAAACAAGCAAGGAUAUAGACAUGAGGAUCACCCAUGUCUUUUAGACAUCGACAUACUU”, the “apparent Kd” value reads like this: under setting [1], 6.9 nM; under setting [2], 8.03 nM.
In the case of “AAAACAUGAGGAUCACCCAUGUAAAGAUCGGUUAAUUAAAGUGAGGAUAUACAAAAUUUUAUAUAGUAGAAGGCACUGGGUACA”, the “apparent Kd” value reads like this: under setting [3], 30.2 nM; under setting [4], 33.4 nM.
Turning to “UAUGUUGUUGUGAGGAUAUACUUAGUUUGACCGUAGUAGAAGGCACAUGAGGAUCACCCAUGUAGAUGUUUGGU”, the “apparent Kd” value under setting [1] worked out at 15.8 nM and the “apparent Kd” value under setting [2] worked out at 29.5 nM.
As to “GGGUAGGACAGAGGAUAUACGUGCUAGAGAUACUAGCAAAAUUUCCUCACAUGAGGAUCACCCAUGUAGAAGGCUGUCCUAUCG”, the “apparent Kd” value by setting is: under setting [1], 16.9 nM; under setting [2], 397 nM.
Take “CAGUACUGAGGAUAUACAUGAGGAUCACCCAUGUGUUCCAGCUAGGAAACUAGCAAAUGUAGAAGGCAGUACUG”: the “apparent Kd” value runs as follows: under setting [1], 212 nM; under setting [2], 317 nM.
For “GGUGGCCGAGGAUAUACGGACGUGUCGCCGGGUGUCGUGGGACAUGAGGAUCACCCAUGUAGAAGGUGGUUGUC”, the “apparent Kd” value runs as follows: under setting [1], 187 nM; under setting [2], 147 nM.
Take “UAUGAGCGAGGAUAUGCUUGGGACUGUCGGAAGGUGGCGGGACAUGAGGAUCACCCAUGUAGAAGGCGCGAGCG”: the “apparent Kd” value is, setting by setting: under setting [1], 70.7 nM; under setting [2], 82.8 nM.
On to “AGUAAGAUGCAGAAGGUGUCAGCGAGAGCUGCACAUGAGGAUCACCCAUGUUGUCGGUGACGACGCAAGGAUAUGCAUCUUACA”, for which the “apparent Kd” value was 89.2 nM under setting [3] and 15.8 nM under setting [4].
For “CCUCAGUAAGGAUAUCAGCUUAGGAGGUUGGUAAUGAGAGCUGAGAAGGUACAUGAGGAUCACCCAUGUUAGUU”, the “apparent Kd” value was determined as 30.6 nM under setting [1] and 76.4 nM under setting [2].
As for “UGGUACUAGGGAGGAUAUGGGAAGAUACAUGAGGAUCACCCAUGUUUAAGAAUACCGAGAGGCAACUAGAAGGCCCUAGUACCU”, the “apparent Kd” value under setting [3] was determined as 192 nM and the “apparent Kd” value under setting [4] turned out to be 13.3 nM.
As for “AAAAGUUGAGGAUAUACAAAAUGAUUGCGAAAUCAAUUAAAACAUGAGGAUCACCCAUGUAGAAGGCGAUAAAA”, the “apparent Kd” value by setting is: under setting [1], 31.1 nM; under setting [2], 25.9 nM.
For “AGAAACUACGAGAAGGACAUGUGGUCAAAACGAAACAUGAGGAUCACCCAUGUAGGAUAUCGUAGUUUCAGGAUCGUGAGAUCA”, in that order: 265 nM and 429 nM.
As for “AGGCUAUUAGGAUAUACAUGAGGAUCACCCAUGUCGAUCUACAGGCUACGGCACGGCAGUAGAAGGAAUGGCCG”, the “apparent Kd” value reads like this: under setting [1], 15.7 nM; under setting [2], 16.7 nM.
On to “UGUAUUAAUGGAGGAUAUCGAUAUCAAACAUGAGGAUCACCCAUGUUGAGGAUCACCCAUGUCCAUGAGAAGGCUGGCGUACUU”, for which the “apparent Kd” value by setting is: under setting [3], 30.4 nM; under setting [4], 29.2 nM.
With “UUUUAACAUGAGGAUCACCCAUGUGAGGAUAUCGAAAUUUAUAUUAAUAUUUAUUAAACGAGAAGGCACAUUUU”, the “apparent Kd” value turned out to be 82.2 nM under setting [1] and 80.7 nM under setting [2].
With “GGGUACAUCGGAGGAUAUCAUGUAAAUACAUGAGGAUCACCCAUGUCGAUGGAGACAUCGGAGAUAGAGAAGGCCGAUGUACCG”, the “apparent Kd” value is, setting by setting: under setting [3], 476 nM; under setting [4], 11 nM.
On to “CAGUGCUGUUGAGAGGAUAUGCGGCGACGGACAUGAGGAUCACCCAUGUUAGCGACAGCGUUGCGGCAGAAGGCUCUGCCCACUG”, for which the “apparent Kd” value was found to be 11.2 nM under setting [3] and 10.4 nM under setting [4].
On to “UGAUACAUGAGGGUCUCCCAUGACAUGAGGAUCACCCAUGUGCAGGAUAUACGUGUGAUAAUAUAGUAGAAGGGCAGUCUAUGU”, for which the “apparent Kd” value runs as follows: under setting [1], 345 nM; under setting [2], 577 nM.
For “UGUCGGAGCAGAGGAUAUUACAUGAGGAUCACCCAUGUAUGAACCCAUAGCUGGAAACAGCAAUGUAAGAAGGCUGCUCCGACA”, in that order: 8.97 nM and 82.4 nM.
For “ACGUGUUAUACAGGAUAUGUAUAGGAAUAAUCAUACAGUUAUUAAUUAAUGACAGAAGGGUAAACAUGAGGAUCACCCAUGUCA”, in that order: 546 nM and 390 nM.
With “UUUUUGUCAGGAUAUGACUAGAUGCACGUUAGUGUAUUUACUUAGAAGGGACAUGAGGAUCACCCAUGUAUUCC”, the “apparent Kd” value is 30.7 nM under setting [1] and 26.7 nM under setting [2].
The like results for “UAUACACAUGAGGAUCACCCAUGUGAGGAUAUGCGUACGUUGUCCGUAGGCGACGUGCGCAGAAGGCGCAAGGU” were, in that order, 72.7 nM and 104 nM.
For “AAUUUACAGCUAGGAUAUACAUGAGGAUCACCCAUGUAAUGAUCGGAUCUUAUGAUCGUAUCCGUGUAGAAGGAGCAAAUAAGA”, in that order: 8.12 nM and 8.8 nM.
Consider “CACGUCAGGAAACGGAGCGGCCAACAUGAGGAUCACCCAUGUGAGGAUAUGCCUACUAAAAGUAGGCAGAAGGCGCAAUUGGCA”, for which the “apparent Kd” value runs as follows: under setting [1], 29.1 nM; under setting [2], 39.9 nM.
For “UCCUCGAUGUAGAAGGCCGCGUCCGGCUCACGCGGAGGAUAUACAUGAGGAUCACCCAUGUGUUUGUGGCUAAUAUGGUACGAA”, the “apparent Kd” value reads like this: under setting [1], 159 nM; under setting [2], 18.2 nM.
With “UCACGGGACUAAGGAUAUAUGAGUACCAUUUACAUAGAAGGUAGAAUGUUAGAUCAUAAACUAAACAUGAGGAUCACCCAUGUU”, the “apparent Kd” value was determined as 19.4 nM under setting [1] and 18.6 nM under setting [2].
The like results for “CAGUACUGAGGAUAUACAUGAGGAUCACCCAUGUGUUCCAGCUUGGAAACUAGCAAAAGUAGAAGGCAGUACUG” were, in that order, 14.8 nM and 158 nM.
For the sequence “ACAUGAGGAUCACCCAUGUGAACAUAGGAUAUUGGUGAUCAGGCAUGUUAUACAGGAUAUGUCUGCGAGAAGGGUGCACGUUGC”, the “apparent Kd” value reads like this: under setting [3], 524 nM; under setting [4], 412 nM.
As for “ACUGCAUAGUCAGGAUAUGCAAAAGCAGAUGCAAAGCAUCUGAACAACACAUGAGGAUCACCCAUGUAGAAGGGACUGUGCAGU”, the “apparent Kd” value was 23.3 nM under setting [1] and 22.4 nM under setting [2].
As for “UUAUAUAGGUAGGAUAUCGAUAUUAAUUAUUAUCGAGAAGGGUCUACAUGAGGAUCACCCAUGUUAGCAUGUAU”, the “apparent Kd” value reads like this: under setting [1], 28.9 nM; under setting [2], 32.9 nM.
Turning to “AGGAGUAAAGGGAAUAACAUGAGGAUCACCCAUGUAUGGGAGAGAAGGCAUAUCGGAGGACGAUAUGAGGAUAUUUAAACUCUA”, the “apparent Kd” value reads like this: under setting [3], 62.6 nM; under setting [4], 18.7 nM.
As to “AGAGCCUCGUGAGGAUAUACAUGAGGAUCACCCAUGUAAAUGAAAGAUAACGAGGAAACUCGAAUGUAGAAGGCACGAGGCUCA”, the “apparent Kd” value came to 24.4 nM under setting [1] and 182 nM under setting [2].
Take “GGUUGGCGAGGAUAUACAUGAGGAUCACCCAUGUGGUCCUGCGAUAGAAUCGCCCUUUGUAGAAGGCGCGGGUC”: the “apparent Kd” value runs as follows: under setting [1], 67 nM; under setting [2], 55.2 nM.
Take “GGGUACAUCGGAGGAUAUCAUGUAAAUACAUGAGGAUCACCCAUGUCGAUGGAGACAUUGGAGAUUGAGAAGGCCGAUGUACCG”: the “apparent Kd” value is, setting by setting: under setting [3], 156 nM; under setting [4], 219 nM.
With “CUUCAGUGAGGAUAUGGCAUGCGCUGAUAAGCGCUCUCACGCCAGAAGGCACAUGAGGAUCACCCAUGUAAAAC”, the “apparent Kd” value is 39.1 nM under setting [1] and 152 nM under setting [2].
The like results for “GAGCGAAAGCUCAAUGUCGAUAGCAGAAGGACGUGAAAACAUGAAAACACAUGAGGAUCACCCAUGUAGGAUAUGCUAUCGACU” were, in that order, 11.2 nM and 27.6 nM.
In the case of “GUAGAGUAGUGAGGAUAUACGAGAUCGAUAGAUCGGCGAUCCAAUUAUACAUGAGGAUCACCCAUGUAGAAGGCACUUCUCUAC”, the “apparent Kd” value amounted to 12.6 nM under setting [1] and 116 nM under setting [2].
On to “GAGUAGAUCCGAGGAUAUACAAUCCGGAAACGGUACAUGAGGAUCACCCAUGUAGAAGGCGGAUCUACAGGUACUAAAGUACCU”, for which, under setting [2], the “apparent Kd” value was determined as 7.89 nM.
With “GGAUAGGACAGAGGAUAUACGUGCUGGAGAUACUAGCAAAAUUUCCUCACAUGAGGAUCACCCAUGUAGAAGGCUGUCCUAUCG”, the “apparent Kd” value turned out to be 32.6 nM under setting [1] and 478 nM under setting [2].
On to “GCCUCACAUGAGGAUCACCCAUGUCAGGAUAUCUAAGGCGAGGUGCAGGCACUUCGUGAGAGAAGGGACGUCAA”, for which the “apparent Kd” value is 21.4 nM under setting [1] and 49.8 nM under setting [2].
Turning to “GCGGUACAUGAGGAUCACCCAUGUCAGGAUAUCCGCUGUUUGUUAAUAAGCAGGCGGUGGAGAAGGGACUUCGC”, the “apparent Kd” value amounted to 32 nM under setting [1] and 33.1 nM under setting [2].
Take “AAGCUCGUGUGAGGAUAUGCCGCCGUUUCGGCUGCAGAAGGUGCUACGUUACAUGAGGAUCACCCAUGUCUCUGUUGUUUCGUC”: the “apparent Kd” value is 29.9 nM under setting [3] and 24.8 nM under setting [4].
For the sequence “CCGGAUAUGCAGGAUAUCGUAUCGGAGACGAUACGAGAAGGGUAUACAUGAGGAUCACCCAUGUGUCCUACCGG”, the “apparent Kd” value reads like this: under setting [1], 26.4 nM; under setting [2], 32.1 nM.

For the origin of these results see the EternaBench riboswitch data.
